Results taken from paper PMC3049920 (Journal of immunology (Baltimore, Md. : 1950), 2010).

Legend:
[1] = tested on: B16 melanoma tumors; test: B16 melanoma tumors in C57BL/6 mice; type: in vivo, mouse; settings: 12 mg, daily, 5 d/wk, s.c.
[2] = tested on: IFNγ+ cells in human peripheral blood; test: Induction of IFNγ+ cells in human peripheral blood in vitro; type: cell-based; settings: 20 µg/ml
Procedure, shortened: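 Whole heparinized blood (0.1 ml) from healthy volunteers was incubated with test agent at 37°C for 4 h. RBCs were lysed with hypotonic buffer (10 mM Tris pH 7.4, 10 mM NaCl), and the WBC pellet was washed and resuspended in RPMI 1640/10% FCS. IFNγ+ cells were quantified by human IFNγ ELISPOT (16 h culture). Values are mean ± SD of duplicates.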

[3] = tested on: IFNγ+ cells in mouse splenocytes; test: Induction of IFNγ+ cells in mouse splenocytes in vitro; type: cell-based; settings: optimal dose 20 µg/ml
Procedure, shortened: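 Splenocytes came from female 129 mice, 3–5 weeks old. They were cultured 16 h in RPMI 1640/10% FCS with or without test agent in plates coated with anti-mouse IFNγ antibody. IFNγ+ cells were detected in situ by ELISPOT and counted with an automated reader. Values are mean ± SD of duplicates.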

[4] = tested on: cellular phospho-tyrosine proteins in Jurkat cells; test: Profile of cellular phospho-tyrosine proteins in Jurkat cells; type: cell-based, human; settings: 10 min

| Compound | response of B16 tumors [1] | induction of IFNγ+ cells [2] | maximal increase of IFNγ+ cells [3] | effect on profile of cellular phospho-tyrosine proteins [4] |
| --- | --- | --- | --- | --- |
| O.O.O.O.O.O.O.O.O.O=C([O-])[C@@H]1[O][Sb](=[O])([O][Sb]2(=[O])[O][C@H]([C@H](O)CO)[C@H](O)[C@H](C(=O)[O-])[O]2)[O][C@H]([C@H](O)CO)[C@@H]1O.[Na+].[Na+].[Na+] (stereo partly shown) [SSG, sodium stibogluconate] | not responsive | ~ 2 fold | ~ 3 fold | – |
| pervanadate [pervanadate (PV)] | – | – | – | marked increases of multiple phosphotyrosine proteins |
